From article PMC2903661 (Bioorganic & medicinal chemistry, 2010)

Legend:
CB2 receptors [1] = target: T1, CB2 receptors (Mus musculus, UniProt P47936); experiment: Blocking dissection study in LPS-5-day-treated CD1 mice; assay type: in vivo; details: for reduction of the specific binding of [11C]1 in whole brain: LPS-5-day mice, AM630 3 mg/kg or GW405833 2 mg/kg s.c., normalized uptake, 60 min, control CD1 mice as measure of non-specific binding
Method in brief: (§1)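 Control CD1 mice, or CD1 mice 5 days after a single i.p. LPS dose (5 mg/kg in saline, strain O111:B4), received AM630 3 mg/kg or GW405833 2 mg/kg s.c. in DMSO; controls got DMSO vehicle. Radiotracer (~150 GBq/μmol) was given i.v. 30 min later, and tissues were harvested at 60 min and gamma-counted. Whole-brain uptake was %ID/g per body weight normalized by blood; mean ± SD, n=3.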

CB2 receptors [2] = target: T1, CB2 receptors; experiment: Blocking dissection study in control CD1 mice; assay type: in vivo; details: AM630 3 mg/kg or GW405833 2 mg/kg s.c., 60 min
Method in brief: as §1

CB2 receptors [3] = target: T1, CB2 receptors; assay type: in vivo; details: APPswe/PS1dE9 mice
CB2 receptors [4] = target: T1, CB2 receptors; experiment: Baseline dissection biodistribution of [11C]1 in control CD1 mice; assay type: in vivo; details: i.v., whole body time-activity curve
Method in brief: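 Male CD-1 mice (23-28 g) received the radiotracer (specific radioactivity ~150 GBq/μmol, in saline) by lateral tail vein. They were killed by cervical dislocation at various times after injection. Organs and brain were removed and dissected on ice, then weighed and gamma-counted (counting error below 3%) against injectate aliquots as standards. Uptake was expressed as %ID/g tissue.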

CB2 receptors [5] = target: T1, CB2 receptors; assay type: in vivo, mice
Method in brief: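 Male CD1 mice got a single i.p. LPS dose (5 mg/kg in saline, strain O111:B4) 3 or 5 days before i.v. radiotracer; untreated CD1 mice served as controls. At 60 min, cerebellum, hippocampus, cortex, brainstem and rest of brain were dissected, weighed and gamma-counted. Uptake was %ID/g tissue (± SD, n=3), and regional ratios were taken as 5-day LPS over control.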

T1 sequence (P47936 whole entry): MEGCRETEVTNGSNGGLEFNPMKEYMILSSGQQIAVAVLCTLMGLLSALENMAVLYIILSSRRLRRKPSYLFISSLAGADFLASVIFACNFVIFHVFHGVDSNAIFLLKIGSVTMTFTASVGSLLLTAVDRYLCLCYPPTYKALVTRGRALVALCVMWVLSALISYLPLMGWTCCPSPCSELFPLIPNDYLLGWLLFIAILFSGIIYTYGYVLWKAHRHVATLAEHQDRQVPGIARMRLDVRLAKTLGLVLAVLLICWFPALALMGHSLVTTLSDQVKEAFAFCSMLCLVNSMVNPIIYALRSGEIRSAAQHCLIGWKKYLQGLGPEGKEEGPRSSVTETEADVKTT

SMILES	reduction of the specific binding of [11C]1 in whole brain (CB2 receptors [1])	difference in normalized whole brain uptake between baseline and blockade (CB2 receptors [2])	reduction of radioactivity uptake by blockade in cerebellum and brainstem (CB2 receptors [3]; AM630, 60 min)	reduction of radioactivity uptake by blockade in cortex and rest of brain (CB2 receptors [3]; AM630, 60 min)	uptake difference between baseline and blockade, brainstem (CB2 receptors [3]; AM630 blockade, 60 min, brainstem)	uptake difference between baseline and blockade, cerebellum (CB2 receptors [3]; AM630 blockade, 60 min, cerebellum)	uptake difference between baseline and blockade, cortex (CB2 receptors [3]; AM630 blockade, 60 min, cortex)	uptake difference between baseline and blockade, rest of brain (CB2 receptors [3]; AM630 blockade, 60 min, rest of brain)	uptake of [11C]1 in the brain (CB2 receptors [4]; brain)	uptake of [11C]1 in the heart (CB2 receptors [4]; heart)	uptake of [11C]1 in the intestine (CB2 receptors [4]; intestine)	uptake of [11C]1 in the kidney (CB2 receptors [4]; kidney)	uptake of [11C]1 in the liver (CB2 receptors [4]; liver)	uptake of [11C]1 in the spleen (CB2 receptors [4]; spleen)	specific CB2 cerebral uptake (CB2 receptors [1]; LPS-induced mouse model of neuroinflammation, summary)	increase of brain uptake versus control mice, LPS three days before (Group 2) (CB2 receptors [5]; LPS-3-day-treated CD1 mice versus control, all brain regions)	regional uptake ratio of Group 3 to Group 1, cerebellum (CB2 receptors [5]; LPS-5-day-treated versus control CD1 mice, %ID/g tissue, cerebellum)	regional uptake ratio of Group 3 to Group 1, cortex (CB2 receptors [5]; LPS-5-day-treated versus control CD1 mice, %ID/g tissue, cortex)	regional uptake ratio of Group 3 to Group 1, hippocampus (CB2 receptors [5]; LPS-5-day-treated versus control CD1 mice, %ID/g tissue, hippocampus)	regional uptake ratio of Group 3 to Group 1, rest of the brain (CB2 receptors [5]; LPS-5-day-treated versus control CD1 mice, %ID/g tissue, rest of the brain)
COc1ccc(C(=O)c2c(C)n(CCN3CCOCC3)c3cc(I)ccc23)cc1 [AM630]	78%	little difference	insignificant reduction	significant reduction	29%	29%	36%	33%	–	–	–	–	–	–	–	–	–	–	–	–
COc1ccc2c(c1)c(CCN1CCOCC1)c(C)n2C(=O)c1cccc(Cl)c1Cl [GW405833]	84%	little difference	–	–	–	–	–	–	–	–	–	–	–	–	–	–	–	–	–	–
Cc1sc(=NC(=O)C2C(C)(C)C2(C)C)n(CCO[11CH3])c1C [[^11C]1]	–	–	–	–	–	–	–	–	0.3 %ID/g tissue	0.7 %ID/g tissue	1.5 %ID/g tissue	2.2 %ID/g tissue	4.9 %ID/g tissue	1.3 %ID/g tissue	78-84%	insignificant increase	1.8	1.7	1.9	1.5
